Published values from different studies.
Compare with care: the assays were run in different laboratories.
Target: Rhodopsin kinase GRK1 (GRK1, Homo sapiens, UniProt Q15835)
Residues used in one study (Q15835 1-563): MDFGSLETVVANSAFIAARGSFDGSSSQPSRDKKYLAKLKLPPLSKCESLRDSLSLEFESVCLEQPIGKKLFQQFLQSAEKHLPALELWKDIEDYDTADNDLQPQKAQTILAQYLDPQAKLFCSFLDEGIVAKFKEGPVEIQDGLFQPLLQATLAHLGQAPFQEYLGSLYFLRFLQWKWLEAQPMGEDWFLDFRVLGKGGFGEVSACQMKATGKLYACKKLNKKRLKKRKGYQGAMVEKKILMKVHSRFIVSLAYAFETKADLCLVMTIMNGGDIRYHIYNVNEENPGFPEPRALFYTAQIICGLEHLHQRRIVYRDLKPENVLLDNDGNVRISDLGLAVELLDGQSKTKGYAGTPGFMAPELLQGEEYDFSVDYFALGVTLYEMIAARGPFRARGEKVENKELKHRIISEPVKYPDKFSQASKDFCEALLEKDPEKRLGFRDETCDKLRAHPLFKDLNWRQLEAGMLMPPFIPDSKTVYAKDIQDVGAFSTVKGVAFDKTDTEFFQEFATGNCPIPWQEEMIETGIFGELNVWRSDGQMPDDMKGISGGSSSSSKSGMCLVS

Compound | test | setting | measurement | value
O=C(NS(=O)(=O)c1ccc(NCC2CCOCC2)c([N+](=O)[O-])c1)c1ccc(N2CCN(Cc3ccc(C(F)(F)F)cc3-c3ccc(Cl)cc3)CC2)cc1Oc1cnc2[nH]ccc2c1 | cell-free assay, competition with immobilised ligand | 1 µM | remaining binding | 100%
CCN1CCC2(CC1)NC(=O)c1c(c3ccc(Cl)c(Cl)c3n1C)C2C#N (racemic) | thermal stability, DSF | 10 µM | ΔTm | 1.2 °C
CC(C)CC(=O)N1CCc2nc(-c3ccc(Br)cc3)nc(N(C)Cc3ccccc3)c2C1 | cell-free assay, competition with immobilised ligand | 0.1 µM | remaining binding | 100%
Cn1c2c(c3ccc(Cl)c(Cl)c31)C(C#N)C1(CCNCC1)NC2=O (racemic) | thermal stability, DSF | 10 µM | ΔTm | 2.4 °C
Cc1sc(C(=O)NC2COC2)cc1-n1cc(NC(=O)Nc2c(F)cccc2Cl)cn1 | enzyme activity, inhibitor | 10 µM | remaining activity | 113%
O=C(N1CCS(=O)(=O)CC1)N1C[C@H](c2ccc(OC(F)(F)F)cc2)C[C@H](c2nc(C3CC3)no2)C1 | cell-free assay, competition with immobilised ligand | 1 µM | remaining binding | 92%
Cn1c2c(Cl)c(Cl)ccc2c2cn[nH]c(=O)c21 | thermal stability, DSF | 10 µM | ΔTm | 1.3 °C
O=C(Nc1cnn(-c2csc(C(=O)NC3COC3)c2)c1)Nc1ccccc1Cl | enzyme activity, inhibitor | 5 µM | remaining activity | 91.9%
COc1cc(Cl)c(C(=O)N[C@@H](CN[C@H]2CC[C@@H](N)CC2)Cc2ccc(C#N)cc2)cc1-c1ccc(CN[C@H](C)c2ccc(C)cc2)o1 | enzyme activity, inhibitor | 1 µM | remaining activity | 100%
Cn1c2c(c3ccc(Cl)c(Cl)c31)C(C#N)C1(CCN(C(=O)OC(C)(C)C)CC1)NC2=O (racemic) | thermal stability, DSF | 10 µM | ΔTm | 0 °C
Cc1ccc(C(=O)Nc2ccc(CN3CCN(C)CC3)c(C(F)(F)F)c2)cc1C#Cc1cnc2cccnn12 | enzyme activity, inhibitor | 23.5 nM | remaining activity | 93%
C[C@H](c1ccc(F)cc1)N(Cc1cccc(C(=O)O)c1)C(=O)c1cnc2ccccc2c1 | cell-free assay, competition with immobilised ligand | 1 µM | remaining binding | 100%
Nc1ncnc2occ(-c3ccc(NC(=O)Nc4cc(C(F)(F)F)ccc4F)cc3)c12 | cell-free assay, inhibitor | 20 µM | remaining signal | 100%
N#CC1c2c([nH]c3c(Cl)c(Cl)ccc23)C(=O)NC12CCCCC2 (racemic) | thermal stability, DSF | 10 µM | ΔTm | 0.6 °C
COc1ccc2cc(OCC3(C(=O)O)CN(C(=O)c4ccc(F)cc4)C3)ccc2c1 | cell-free assay, competition with immobilised ligand | 1 µM | remaining binding | 100%
